Measurements published in ChEMBL document CHEMBL1126905, “Inhibitors of cholesterol biosynthesis. 2. 3,5-Dihydroxy-7-(N-pyrrolyl)-6-heptenoates, a novel series of HMG-CoA reductase inhibitors” (J Med Chem, 1993).

What was measured:
[1] = molecular target: T1, 3-hydroxy-3-methylglutaryl-coenzyme A reductase (Rattus norvegicus, UniProt P51639); experiment: Inhibition of rat liver microsomal HMG-CoA reductase
T1 sequence (P51639 whole entry): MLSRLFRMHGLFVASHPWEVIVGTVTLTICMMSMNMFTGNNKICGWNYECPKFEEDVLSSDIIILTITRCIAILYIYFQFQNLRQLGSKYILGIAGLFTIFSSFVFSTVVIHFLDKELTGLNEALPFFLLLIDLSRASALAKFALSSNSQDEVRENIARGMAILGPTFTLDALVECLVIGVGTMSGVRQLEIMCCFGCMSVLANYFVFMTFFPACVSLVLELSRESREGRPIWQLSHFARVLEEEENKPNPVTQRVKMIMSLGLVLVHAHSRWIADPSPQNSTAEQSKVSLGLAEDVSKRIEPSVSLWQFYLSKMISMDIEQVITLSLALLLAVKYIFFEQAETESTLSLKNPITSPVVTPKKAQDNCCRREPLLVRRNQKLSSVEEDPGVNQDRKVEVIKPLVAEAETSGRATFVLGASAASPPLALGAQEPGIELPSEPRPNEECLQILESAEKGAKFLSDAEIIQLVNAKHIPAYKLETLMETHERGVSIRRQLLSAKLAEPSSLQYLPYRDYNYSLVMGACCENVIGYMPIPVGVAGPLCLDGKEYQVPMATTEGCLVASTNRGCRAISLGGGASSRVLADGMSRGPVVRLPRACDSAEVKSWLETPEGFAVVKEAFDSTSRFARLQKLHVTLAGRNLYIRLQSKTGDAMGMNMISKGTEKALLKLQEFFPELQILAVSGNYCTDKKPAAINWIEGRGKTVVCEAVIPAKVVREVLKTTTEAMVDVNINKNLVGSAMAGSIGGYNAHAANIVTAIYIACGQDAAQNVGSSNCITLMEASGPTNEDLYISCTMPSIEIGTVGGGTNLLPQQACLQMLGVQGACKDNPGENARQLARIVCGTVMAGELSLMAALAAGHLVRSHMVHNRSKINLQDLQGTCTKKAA
Method in brief: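 Test agents run as sodium salts of the dihydroxy carboxylic acids, against rat liver microsomal enzyme. Five dose levels per inhibitor, at least in duplicate, on at least two separate occasions. IC50 given as the mean, with pravastatin sodium salt as reference.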

[2] = Lipophilicity was determined; assay type: physicochemical; details: octanol/water

SMILES	IC50 [1] [nM]	logD [2]
COC(=O)C[C@H](O)C[C@H](O)/C=C/n1c(C(C)C)cc(-c2cccc(Br)c2)c1-c1ccc(F)cc1	0.5	2.8
COC(=O)C[C@H](O)C[C@H](O)/C=C/n1c(C(C)C)cc(-c2cccc(Cl)c2)c1-c1ccc(F)cc1	2	2.57
COC(=O)C[C@H](O)C[C@H](O)/C=C/n1c(C(C)C)cc(-c2ccccc2)c1-c1ccc(F)cc1	2	
COC(=O)C[C@H](O)C[C@H](O)CCn1c(C(C)C)cc(-c2ccc(F)cc2)c1-c1ccc(F)cc1	105	
COC(=O)C[C@H](O)C[C@H](O)/C=C/n1c(C(C)C)cc(-c2ccccn2)c1-c1ccc(F)cc1	2	
COC(=O)C[C@H](O)C[C@H](O)/C=C/n1c(C(C)C)cc(-c2ccc(F)cc2)c1-c1cccc(Br)c1	69	
COC(=O)C[C@H](O)C[C@H](O)/C=C/n1c(C(C)C)cc(-c2ccc(F)cc2)c1-c1ccccc1	25	
COC(=O)C[C@H](O)C[C@H](O)/C=C/n1c(C(C)C)cc(-c2ccc(F)cc2)c1-c1ccc(F)cc1	2	2.1
COC(=O)C[C@H](O)C[C@H](O)/C=C/n1c(C(C)C)cc(-c2ccncc2)c1-c1ccc(F)cc1	5	0.9
COC(=O)C[C@H](O)C[C@H](O)/C=C/n1c(C(C)C)cc(-c2ccc(F)cc2)c1-c1cccc(Cl)c1	71	
COC(=O)C[C@H](O)C[C@H](O)/C=C/n1c(-c2ccc(F)cc2)c(-c2ccc(F)cc2)c(Br)c1C(C)C	0.3	
CC[C@H](C)C(=O)O[C@H]1C[C@@H](C)C=C2C=C[C@H](C)[C@H](CC[C@@H]3C[C@@H](O)CC(=O)O3)[C@H]21 [LOVASTATIN]	3	
CC[C@H](C)C(=O)O[C@H]1C[C@H](O)C=C2C=C[C@H](C)[C@H](CC[C@@H](O)C[C@@H](O)CC(=O)O)[C@H]21 [PRAVASTATIN SODIUM]	5	
